# Screening results from PubChem BioAssay.
# Most compounds without a hit are left out; they make up all but 4.9% or so of the library.
# STAT1 inh-1: STAT1 signaling inhibitors, primary screen, cell-based, HTS, luciferase reporter; NIH 3T3 STAT1-luciferase reporter, IFN-gamma, luminescence; inhibition, % at 5.5 µM; actives 0.35% (n = 200,000);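 active = inhibition above a set limit, the mean inhibition across all tested compounds plus 3 SD, cut at about 34% in these data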;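 note: 0% = IFN-gamma with DMSO and 100% = IFN-gamma with 300 µM nifuroxazide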
# APP 5'UTR act: activators of APP 5'UTR luciferase reporter, primary screen, SH-SY5Y cells; SH-SY5Y APP 5'UTR luciferase reporter, luminescence; zero percent = DMSO vehicle wells; activation, % at 2 µM; actives 1% (n = 190,000);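 active = activation above a set limit, based on mean plus 3 SD of controls, cut at about 140% in these data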
# STAT3 act: IL-6 driven STAT3 reporter potentiators, primary screen, U3A cells, luciferase, luminescence, MLSCN library. IL-6 STAT3-luciferase reporter; 100% = signal with IL-6 EC80 alone. activation (% of control), % at 5.6 µM. actives 0.91% (n = 190,000);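 active = activation above the screen-wide mean of compound activation plus 3 SD, cut at about 130% in these data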;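 note: 0% = background luminescence of wells with medium and substrate only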
#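 Test system: STAT3-luciferase reporter U3A cells; Detection: reporter luminescence signal; Times: 1 h compound pre-exposure, 6 h IL-6 stimulation, 37 °C; Benchmarks: IL-6-only high control; Also added: IL-6 stimulus at 33 ng/mL final.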
# NF-kB expr up: activators of NF-kB expression in neurons, primary screen, cell-based, HTS | human neuronal cells, NF-kB reporter expression; hits give high values | fold change at 12.5 µM | actives 1.6% (n = 190,000) | AID 1239, 2008; in the data active = fold change above about 3.3
# STAT3 inh: IL-6 driven STAT3 reporter inhibitors, primary screen, U3A cells, luciferase, luminescence, MLSCN library; IL-6 STAT3-luciferase reporter; host cell line lacks STAT1; inhibition, % at 5.5 µM; actives 0.89% (n = 190,000); AID 862, 2007;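 active = inhibition above the mean inhibition across all screened compounds plus 3 SD, cut at about 44% in these data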;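 note: 0% = DMSO only wells and 100% = 100 µM nifuroxazide control wells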
# STAT1 act: STAT1 signaling activators, primary screen, cell-based, HTS, luciferase reporter. actives 2.6% (n = 200,000). activation (% of control), % at 5.5 µM. NIH 3T3 STAT1-luciferase reporter, IFN-gamma, luminescence; 100% = IFN-gamma alone, no compound;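 active = activation above the screen-wide mean activation plus 3 SD, cut at about 130% in these data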;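 note: raw ratio to IFN-gamma control signal so 100% means no change and 0% no light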
# STAT1 inh-2: STAT1 signaling inhibitors, confirmation, cell-based, HTS, luciferase reporter. shares compounds with STAT1 inh-1. NIH 3T3 STAT1-luciferase reporter, IFN-gamma, luminescence. inhibition, % at 5.5 µM. actives 55% (n = 200);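 active = triplicate mean inhibition exceeding the hit cutoff computed for the primary STAT1 screen, cut at about 35% in these data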;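 note: 0% = DMSO with IFN-gamma and 100% = 300 µM nifuroxazide with IFN-gamma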
# NFkB inh STAT1ct: NF-kB reporter inhibitors, TNF-alpha stimulated, counter-screen for STAT1 inhibitor project, cell-based, HEK293T, luciferase luminescence; actives 30% (n = 200); TNF-alpha induced; shares compounds with STAT1 inh-1; inhibition, % at 5.7 µM; AID 1303, 2008;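 active = inhibition above the mean of solvent-only control wells plus 3 SD of those wells, cut at about 15% in these data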;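 note: 0% = DMSO with TNF-alpha and 100% = MG-132 control with TNF-alpha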
# STAT3 inh 2: STAT3 reporter inhibition by STAT1 hits, counter-screen for STAT1 inhibitor project, U3A cells, luciferase, luminescence, triplicate; actives 20% (n = 200); IL-6 STAT3 luciferase reporter; cells lacking STAT1; inhibition, % at 5.7 µM; AID 1310, 2008; shares compounds with STAT1 inh-1;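 active = inhibition above the mean of solvent-only control wells plus 3 SD, set per campaign, cut at about 25% in these data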;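 note: 0% = IL-6 plus DMSO and 100% = IL-6 plus nifuroxazide control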
# Starred values were filed as active, the others as inactive; . = no result given.
SMILES,STAT1 inh-1,APP 5'UTR act,STAT3 act,NF-kB expr up,STAT3 inh,STAT1 act,STAT1 inh-2,NFkB inh STAT1ct,STAT3 inh 2
CCOC(=O)c1cnc2c(c(C)nn2CC)c1NCCN1CCOCC1,3.3,21.8,104.7,1.22,-0.1,95.4,.,.,.
Fc1ccc(-c2cnn3c(-c4cccs4)ccnc23)cc1,35.0*,220.0*,85.1,6.73*,26.5,67.4,-89.0,21.8*,-53.2
CCOC(=O)C(=CNc1ccc(NC2=NCC(C)S2)cc1)C(=O)OCC (stereo unspecified),59.9*,-32.9,90.1,0.9,14.8,45.9,58.6*,38.4*,20.7
COc1ccc2c(c1)Cc1sc(NC(=O)c3cccnc3)nc1-2,6.8,25.4,89.1,0.71,15.4,92.3,.,.,.
O=C(Nc1nnc(SCC(=O)N2CCCc3ccccc32)s1)c1cccc2ccccc12,1.1,7.5,104.8,0.92,-3.3,99.0,.,.,.
COc1cccc(NC(=O)COC(=O)c2ccccc2C(=O)N2CCN(c3ccccc3)CC2)c1,1.3,-3.8,100.0,0.99,7.8,97.5,.,.,.
CC(=O)c1cnc2ncnn2c1C,-5.4,12.3,96.5,1.25,7.6,104.9,.,.,.
CC(C)(C)C(=O)Nc1ccc(-c2nc3ccccc3c(=O)o2)cc1,41.3*,12.4,81.3,0.27,25.7,60.6,-12.6,10.9,1.6
COc1cc2cc(CN(Cc3cccnc3)C(=O)Nc3ccccc3F)c(=O)[nH]c2cc1OC,2.2,-8.0,101.4,0.94,1.8,96.0,.,.,.
CC(C)c1nnc(NC(=O)CCS(=O)(=O)c2nc(-c3cccs3)cc(C(F)(F)F)n2)s1,36.7*,28.1,96.3,1.05,6.8,66.5,43.5*,15.5*,6.4
Cc1cc(=O)oc2cc(OC(=O)CCCCCN3C(=O)c4ccccc4C3=O)ccc12,-7.9,-3.0,97.1,0.88,8.4,107.1,.,.,.
CCOc1nc(C)ccc1-c1noc(-c2ccccn2)n1,-13.8,16.3,99.0,1.42,6.9,112.6,.,.,.
CC(C)C(=O)Nc1ccc(-c2nc3ccccc3c(=O)o2)cc1,37.8*,5.7,85.6,0.77,21.4,64.2,18.6,14.5,1.6
CC(O)/C=C/c1ccc2ccccc2n1 (stereo unspecified),-11.7,10.4,104.7,2.63,-1.3,112.4,.,.,.
Cc1ccc(/C=C2/SC(=S)N(CCCC(=O)Nc3ccc(O)cc3)C2=O)cc1,40.5*,-63.3,84.4,1.29,22.7,61.9,39.1*,54.4*,10.2
CN1CCN(Cc2nc3ccccc3c(=O)n2Cc2nc(-c3cccc([N+](=O)[O-])c3)cs2)CC1,62.3*,6.4,117.8,0.73,-10.3,41.5,37.9*,3.3,-7.2
COc1ccc(C(=O)Cn2nnc(-c3ccccc3F)n2)cc1,-2.5,24.9,97.5,1.55,5.5,102.3,.,.,.
CN(C)Cc1nc2ccccc2c(=O)n1Cc1nc(C(C)(C)C)cs1,52.8*,-2.2,88.6,0.71,21.7,51.9,29.8,1.5,7.0
Fc1ccc(NC(=S)N/N=C/c2ccc(F)c(F)c2)c(F)c1,-4.8,55.5,93.4,1.3,6.5,104.4,.,.,.
O=C(CCS(=O)(=O)c1ccccc1)Nc1nc(-c2cccs2)cs1,7.6,-6.0,101.8,0.77,-2.2,93.1,.,.,.
Cc1cc(C(=O)COC(=O)CNC(=O)c2ccccc2)c(C)n1CC1CCCO1 (stereo unspecified),36.7*,-1.0,79.3,0.59,28.3,65.2,-49.4,-2.7,-15.4
COc1ccc(C(=O)COc2ccc(F)cc2)c(O)c1,.,39.7,.,.,.,.,.,.,.
O=C(Nc1ccccc1C(=O)O)c1ccc(Br)c(S(=O)(=O)NCc2ccccc2)c1,50.6*,-8.5,98.8,1.03,7.1,52.5,29.1,5.1,3.2
CN1CCN(Cc2nc3ccccc3c(=O)n2Cc2nc(-c3ccccc3F)cs2)CC1,49.9*,-7.3,97.6,0.7,-1.5,54.6,50.8*,6.2,-8.9
CN(C)c1ccc(N=Cc2nc(-c3ccccc3)oc2O)cc1,-10.6,26.1,88.2,1.67,18.0,109.6,.,.,.
SMILES,STAT1 inh-1,APP 5'UTR act,STAT3 act,NF-kB expr up,STAT3 inh,STAT1 act,STAT1 inh-2,NFkB inh STAT1ct,STAT3 inh 2
COc1cccc(CNC23CC4CC(CC(C4)C2)C3)c1OCc1ccccc1,21.6,15.3,101.9,0.56,6.5,78.5,.,.,.
CCOc1ccc(-n2c(SCC(=O)Nc3cc(C)on3)nc3c([nH]c4ccccc43)c2=O)cc1,3.6,3.9,102.0,1.14,2.4,96.7,.,.,.
COc1ccc2c(c1OC)C(=O)N1c3ccccc3C(=O)N(c3ccccc3F)C21 (stereo unspecified),48.4*,-40.5,85.4,0.38,23.3,55.3,41.0*,-11.6,30.0*
CN1CCN(Cc2nc3ccccc3c(=O)n2Cc2nc(-c3ccc4ccccc4c3)cs2)CC1,45.4*,-1.8,99.7,15.9*,-1.2,58.5,40.5*,-1.6,2.6
Oc1ccc(Br)cc1-c1cc(-c2ccc(Cl)cc2)n[nH]1,1.8,4.4,132.2,1.17,-32.7,98.3,.,.,.
CCCC(=O)Nc1cccc(-c2nc3ccccc3c(=O)o2)c1,37.4*,-1.6,82.3,3.86*,24.6,64.2,15.9,4.6,6.8
CCOC(=O)c1cc(-c2ccccc2)sc1NC(=O)C(C)C,3.3,23.5,94.2,0.82,9.5,97.0,.,.,.
COc1ccc(N/N=C(\C#N)C(=N)SCc2ccccc2)cc1,36.8*,-13.9,97.8,1.3,7.5,65.5,24.5,58.7*,-14.9
O=C(c1ccc(Cl)cc1)N1CCN(c2ccnc3cc(Cl)ccc23)CC1,48.3*,16.0,89.5,0.7,14.3,54.9,46.7*,11.0,-5.7
